Assay [1] has as its system Pseudomonas aeruginosa PA14. The assay is described as follows: Activity of Beta-lactamase in Pseudomonas aeruginosa PA14 PA3047 harboring complemented dacB mutant gene assessed as nitrocefin hydrolysis per mg of protein by spectrophotometry. The gist of the method: (§1)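 Cells grown to OD600 1.0, pelleted and resuspended in 0.1 M KH2PO4-Na2HPO4 pH 7.0. Crude extract made by two freeze-thaw cycles plus sonication on ice. β-Lactamase read as absorbance change at 485 nm with 50 µM nitrocefin in the same pH 7.0 phosphate buffer. Extract protein measured by BCA against a bovine serum albumin standard.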

In assay [2] the test system is Pseudomonas aeruginosa PA14. Kind of assay: Activity of Beta-lactamase in Pseudomonas aeruginosa PA14 PA4020 harboring mpl mutant gene assessed as nitrocefin hydrolysis per mg of protein by spectrophotometry. The method, boiled down:
as §1

The subject of assay [3] is Pseudomonas aeruginosa PA14. The assay is described as follows: Activity of Beta-lactamase in Pseudomonas aeruginosa PA14 PA3047 harboring dacB mutant gene assessed as nitrocefin hydrolysis per mg of protein by spectrophotometry. The gist of the method:
as §1

In assay [4] the test system is Pseudomonas aeruginosa. The assay is described as follows: Antimicrobial activity against Pseudomonas aeruginosa PA14 PA5001 harboring mutation in putative glycosyl-transferase by broth microdilution method relative to wild type.
The test system of assay [5] is Pseudomonas aeruginosa PAO1. Kind of assay: Activity of Beta-lactamase in Pseudomonas aeruginosa PAO1 PA4109 harboring ampR mutant gene assessed as nitrocefin hydrolysis per mg of protein by spectrophotometry. The gist of the method: as §1
Assay [6] has as its system Pseudomonas aeruginosa. Kind of assay: Antimicrobial activity against Pseudomonas aeruginosa harboring pBBR1MCS-3 expressing algU mutant gene by Etest method. Format: functional. The method, boiled down:
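Etest MIC run in triplicate on a plasmid-carrying strain. The Mueller-Hinton agar contained tetracycline at 20 µg/ml for plasmid maintenance. The inoculum was about 1 × 10^7 CFU/ml in 0.85% NaCl, from an overnight LB culture grown at 37°C; 100 µl was spread per plate. One strip was placed per plate, with incubation at 37°C for 18 h.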

Assay [7] deals with Pseudomonas aeruginosa. Kind of assay: Antimicrobial activity against wild type Pseudomonas aeruginosa harboring pBBR1MCS-3 by Etest method.
For assay [8], the system named is Pseudomonas aeruginosa. Kind of assay: Antimicrobial activity against wild type Pseudomonas aeruginosa by Etest method.
Assay [9] deals with Pseudomonas aeruginosa. The assay is described as follows: Antimicrobial activity against Pseudomonas aeruginosa harboring mucD mutant gene by Etest method.

From ChEMBL document CHEMBL1687778, “Genetic determinants involved in the susceptibility of Pseudomonas aeruginosa to beta-lactam antibiotics” (2010) come the findings set out here.

Structures are written as SMILES. Converted amounts (≈) assume the structure as drawn.

Consider `CC(C)(O/N=C(\C(=O)N[C@@H]1C(=O)N2C(C(=O)[O-])=C(C[n+]3ccccc3)CS[C@H]12)c1csc(N)n1)C(=O)O` [CEFTAZIDIME], for which the Activity was found to be 3.8 nmol/min in [1], 96 nmol/min in assay [2], 110 nmol/min in [3] and 111 nmol/min in assay [5]. Further, the “fold change (FC)” value in the assay on Pseudomonas aeruginosa [4] was 3.

As a reminder, the MIC is the lowest concentration found to suppress growth. Read a high MIC as a less susceptible organism. In the case of `C[C@@H](O)[C@H]1C(=O)N2C(C(=O)O)=C(SCCNC=N)C[C@H]12` [IMIPENEM ANHYDROUS], the MIC amounted to 0.38 µg/mL (≈ 1.27 µM) against Pseudomonas aeruginosa [6], 0.5 µg/mL (≈ 1.67 µM) with Pseudomonas aeruginosa [7], 0.5 µg/mL (≈ 1.67 µM) against Pseudomonas aeruginosa [8] and 0.25 µg/mL (≈ 0.835 µM) with Pseudomonas aeruginosa [9].
